Calls of active or inactive are those of the source. The calls are words filed in the database; no cut-off is given here.
How the values were obtained:
[1] = Displacement of [3H]Ro15-1788 from benzodiazepine binding site of GABAA alpha-1 T206C beta2gamma2 receptor mutant expressed in HEK293T cells; assay type: cell-based; details: hek-293t
[2] = molecular target: GABA A receptor alpha-3/beta-2/gamma-2 (Rattus norvegicus, UniProt P18508+P20236+P63138); assay: Displacement of [3H]Ro-151788 from benzodiazepine binding site of GABAA alpha-3-beta-2-gamma-2 receptor expressed in HEK293T cells; assay type: cell-based, HEK-293T
Procedure, shortened: (§1)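 α2 or α3 subunits were co-transfected with β2 and γ2, all in pRK5, into HEK293T cells by CaHPO4 precipitation at 4 μg per subunit. Membranes were prepared at 48 h. IC50 came from a one-site competition fit and was converted to Ki by Cheng-Prusoff. Mean ± SD of ≥3 experiments.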

[3] = Displacement of [3H]Ro-151788 from benzodiazepine binding site of GABAA alpha-1-beta-2-gamma-2 M130C receptor mutant expressed in HEK293T cells; assay type: cell-based; details: hek-293t
[4] = Displacement of [3H]Ro-151788 from benzodiazepine binding site of GABAA alpha-1-beta-2-gamma-2 […] receptor mutant expressed in HEK293T cells; assay type: cell-based; details: hek-293t
[5] = Displacement of [3H]Ro-151788 from benzodiazepine binding site of GABAA alpha-1-beta-2-gamma-2 T81C receptor mutant expressed in HEK293T cells; assay type: cell-based; details: hek-293t
[6] = molecular target: GABA A receptor alpha-2/beta-2/gamma-2 (Rattus norvegicus, UniProt P18508+P23576+P63138); assay: Displacement of [3H]Ro-151788 from benzodiazepine binding site of GABAA alpha-2-beta-2-gamma-2 receptor expressed in HEK293T cells; assay type: cell-based, HEK-293T; procedure, shortened: as §1
[7] = Displacement of [3H]Ro-151788 from benzodiazepine binding site of GABAA alpha1 A160C beta2gamma2 receptor mutant expressed in HEK293T cells; assay type: cell-based; details: hek-293t
[8] = Displacement of [3H]Ro15-1788 from benzodiazepine binding site of GABAA alpha-1 G157C beta2gamma2 receptor mutant expressed in HEK293T cells; assay type: cell-based; details: hek-293t
[9] = Displacement of [3H]Ro-151788 from benzodiazepine binding site of GABAA alpha-1-beta-2-gamma-2 D56C receptor mutant expressed in HEK293T cells; assay type: cell-based; details: hek-293t
[10] = Displacement of [3H]Ro-151788 from benzodiazepine binding site of GABAA alpha-1-beta-2-gamma-2 R185C receptor mutant expressed in HEK293T cells; assay type: cell-based; details: hek-293t
[11] = Displacement of [3H]Ro-151788 from benzodiazepine binding site of GABAA alpha1 S204C beta2gamma2 receptor mutant expressed in HEK293T cells; assay type: cell-based; details: hek-293t
[12] = Displacement of [3H]Ro-151788 from benzodiazepine binding site of GABAA alpha-1-beta-2-gamma-2 A79C receptor mutant expressed in HEK293T cells; assay type: cell-based; details: hek-293t
[13] = Displacement of [3H]Ro-151788 from benzodiazepine binding site of GABAA alpha-1-beta-2-gamma-2 T126C receptor mutant expressed in HEK293T cells; assay type: cell-based; details: hek-293t
[14] = Displacement of [3H]Ro-151788 from benzodiazepine binding site of GABAA alpha-1-beta-2-gamma-2 L140C receptor mutant expressed in HEK293T cells; assay type: cell-based; details: hek-293t
[15] = Displacement of [3H]Ro-151788 from benzodiazepine binding site of GABAA alpha1 V202C beta2gamma2 receptor mutant expressed in HEK293T cells; assay type: cell-based; details: hek-293t
[16] = Displacement of [3H]Ro-151788 from benzodiazepine binding site of GABAA alpha-1-beta-2-gamma-2 R194C receptor mutant expressed in HEK293T cells; assay type: cell-based; details: hek-293t
Procedure, shortened: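 Transiently expressed in HEK293T (CaHPO4 transfection, equal α/β/γ DNA, 4 μg/subunit; cysteine-mutant γ2L with WT α1, β2). […] One-site competition fit for IC50; Ki by Cheng-Prusoff; mean ± SD, three experiments in triplicate; mutant/WT Ki ratio.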

[17] = Displacement of [3H]Ro15-1788 from benzodiazepine binding site of GABAA alpha-1 V211C beta2gamma2 receptor mutant expressed in HEK293T cells; assay type: cell-based; details: hek-293t
Procedure, shortened: (§2)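 Cysteine mutant α1 subunit made by recombinant PCR, co-transfected with WT β2 and γ2L (equal DNA ratios, 4 μg/subunit, CaHPO4 method) into HEK293T cells; membranes harvested 48 h post-transfection. One-site competition fit; Ki by Cheng-Prusoff; three experiments in triplicate, mean ± SD.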

[18] = Displacement of [3H]Ro15-1788 from benzodiazepine binding site of GABAA alpha-1 F99C beta2gamma2 receptor mutant expressed in HEK293T cells; assay type: cell-based; details: hek-293t
[19] = Displacement of [3H]Ro-151788 from benzodiazepine binding site of GABAA alpha-1-beta-2-gamma-2 R132C receptor mutant expressed in HEK293T cells; assay type: cell-based; details: hek-293t
[20] = Displacement of [3H]Ro-151788 from benzodiazepine binding site of GABAA alpha1 S205C beta2gamma2 receptor mutant expressed in HEK293T cells; assay type: cell-based; details: hek-293t
[21] = Displacement of [3H]Ro15-1788 from benzodiazepine binding site of GABAA alpha-1 G200C beta2gamma2 receptor mutant expressed in HEK293T cells; assay type: cell-based; details: hek-293t
[22] = Displacement of [3H]Ro-151788 from benzodiazepine binding site of GABAA alpha-1-beta-2-gamma-2 T142C receptor mutant expressed in HEK293T cells; assay type: cell-based; details: hek-293t
[23] = Displacement of [3H]Ro15-1788 from benzodiazepine binding site of GABAA alpha1 T162C beta-2-gamma-2 receptor mutant expressed in HEK293T cells; assay type: cell-based; details: hek-293t; procedure, shortened: as §2
HEK-293T [24] = assay: Displacement of [3H]Ro15-1788 from benzodiazepine binding site of GABAA alpha1 Y209C beta2gamma2 receptor mutant expressed in HEK293T cells; assay type: cell-based
Procedure, shortened: (§3)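 HEK293T cells in MEM with 10% FBS were transiently transfected by CaHPO4 precipitation with α1, β2 and γ2L subunits (WT or PCR-made, sequence-verified cysteine mutant) in pUNIV, using equal ratios at 4 μg per subunit. Membranes were harvested at 48 h. […] Ki was derived from a one-site fit using Cheng-Prusoff. Mean ± SD, three experiments in triplicate.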

HEK-293T [25] = assay: Displacement of [3H]Ro-151788 from benzodiazepine binding site of GABAA alpha1 D97C beta2gamma2 receptor mutant expressed in HEK293T cells; assay type: cell-based; procedure, shortened: as §3
HEK-293T [26] = assay: Displacement of [3H]Ro-151788 from benzodiazepine binding site of GABAA alpha-1-beta-2-gamma-2 F77C receptor mutant expressed in HEK293T cells; assay type: cell-based; procedure, shortened: as §3

Sequence of GABA A receptor alpha-3/beta-2/gamma-2 (P18508 whole entry): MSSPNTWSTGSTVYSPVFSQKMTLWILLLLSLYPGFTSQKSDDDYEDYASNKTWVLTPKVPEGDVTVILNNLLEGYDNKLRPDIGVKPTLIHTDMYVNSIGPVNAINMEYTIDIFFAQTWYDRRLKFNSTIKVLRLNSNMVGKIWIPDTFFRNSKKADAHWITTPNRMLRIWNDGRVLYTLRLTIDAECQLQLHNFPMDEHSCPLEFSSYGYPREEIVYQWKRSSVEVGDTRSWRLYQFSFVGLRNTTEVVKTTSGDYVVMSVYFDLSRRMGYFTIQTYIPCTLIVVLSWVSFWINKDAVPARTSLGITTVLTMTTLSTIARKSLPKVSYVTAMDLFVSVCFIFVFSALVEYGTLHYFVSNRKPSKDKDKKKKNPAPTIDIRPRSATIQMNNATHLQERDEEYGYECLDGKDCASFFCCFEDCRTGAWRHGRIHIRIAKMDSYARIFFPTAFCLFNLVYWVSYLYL
Sequence of GABA A receptor alpha-3/beta-2/gamma-2 (P20236 whole entry): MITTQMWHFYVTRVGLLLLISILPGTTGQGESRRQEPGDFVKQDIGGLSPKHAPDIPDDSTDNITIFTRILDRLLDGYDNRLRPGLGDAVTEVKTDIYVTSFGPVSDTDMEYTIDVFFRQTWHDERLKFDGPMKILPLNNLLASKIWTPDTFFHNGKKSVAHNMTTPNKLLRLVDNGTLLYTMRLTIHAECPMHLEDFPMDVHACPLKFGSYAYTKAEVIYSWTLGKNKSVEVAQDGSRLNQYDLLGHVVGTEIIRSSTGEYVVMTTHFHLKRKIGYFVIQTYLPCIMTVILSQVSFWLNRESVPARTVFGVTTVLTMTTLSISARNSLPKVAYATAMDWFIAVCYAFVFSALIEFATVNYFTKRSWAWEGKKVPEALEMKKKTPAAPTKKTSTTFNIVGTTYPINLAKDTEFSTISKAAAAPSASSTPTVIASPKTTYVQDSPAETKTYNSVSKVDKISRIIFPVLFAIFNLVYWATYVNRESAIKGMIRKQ
Sequence of GABA A receptor alpha-3/beta-2/gamma-2 (P63138 whole entry): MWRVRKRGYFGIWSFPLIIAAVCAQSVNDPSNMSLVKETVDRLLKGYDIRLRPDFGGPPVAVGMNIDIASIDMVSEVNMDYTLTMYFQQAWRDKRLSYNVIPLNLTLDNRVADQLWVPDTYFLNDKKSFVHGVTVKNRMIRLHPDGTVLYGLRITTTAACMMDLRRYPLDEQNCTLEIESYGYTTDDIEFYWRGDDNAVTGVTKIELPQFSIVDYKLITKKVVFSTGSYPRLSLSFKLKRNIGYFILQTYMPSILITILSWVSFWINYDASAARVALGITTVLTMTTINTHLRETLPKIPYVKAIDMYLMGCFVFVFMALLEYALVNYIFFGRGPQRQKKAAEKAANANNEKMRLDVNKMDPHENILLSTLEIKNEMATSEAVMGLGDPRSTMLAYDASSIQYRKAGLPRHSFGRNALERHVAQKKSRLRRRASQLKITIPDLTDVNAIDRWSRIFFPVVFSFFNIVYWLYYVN
Sequence of GABA A receptor alpha-2/beta-2/gamma-2 (P18508 whole entry): as the sequence (P18508 whole entry) above
Sequence of GABA A receptor alpha-2/beta-2/gamma-2 (P23576 whole entry): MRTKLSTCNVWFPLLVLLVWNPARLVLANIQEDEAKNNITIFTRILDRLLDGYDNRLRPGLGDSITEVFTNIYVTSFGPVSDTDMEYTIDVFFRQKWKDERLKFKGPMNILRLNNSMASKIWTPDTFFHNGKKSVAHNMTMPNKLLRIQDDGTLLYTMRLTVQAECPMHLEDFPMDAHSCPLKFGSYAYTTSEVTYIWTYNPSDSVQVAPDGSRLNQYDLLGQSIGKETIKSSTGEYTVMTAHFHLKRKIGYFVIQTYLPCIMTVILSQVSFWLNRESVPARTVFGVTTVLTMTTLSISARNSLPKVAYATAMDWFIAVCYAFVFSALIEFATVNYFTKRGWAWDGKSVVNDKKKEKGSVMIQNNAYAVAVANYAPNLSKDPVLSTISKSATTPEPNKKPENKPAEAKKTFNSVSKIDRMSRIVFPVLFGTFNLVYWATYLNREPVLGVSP
Sequence of GABA A receptor alpha-2/beta-2/gamma-2 (P63138 whole entry): as the sequence (P63138 whole entry) above

For `CN1CCN(C(=O)O[C@H]2c3nccnc3C(=O)N2c2ccc(Cl)cn2)CC1` [ESZOPICLONE], the Ki [1] was 0.00083 µM, the Ki [2] was 0.162 µM and the Ki [3] was 0.102 µM. For the same molecule, the Ki [4] was 0.0224 µM, the Ki [5] was 0.0752 µM and the Ki [6] was 0.114 µM. It also gave a Ki [7] of 0.0604 µM, a Ki [8] of 2.1 µM and a Ki [9] of 0.0824 µM. For the same molecule, the Ki [10] was 0.0709 µM, the Ki [11] was 0.0579 µM and the Ki [12] was 0.393 µM. For the same molecule, the Ki [13] was 0.0719 µM, the Ki [14] was 0.0463 µM and the Ki [15] was 0.249 µM. The Ki [16] was 0.067 µM, the Ki [17] was 0.0624 µM and the Ki [18] was 0.407 µM. It also gave a Ki [19] of 0.11 µM, a Ki [20] of 0.0349 µM and a Ki [21] of 0.119 µM. For the same molecule, the Ki [22] was 0.503 µM and the Ki [23] was 0.0338 µM.

For `CCOC(=O)c1ncn2c1CN(C)C(=O)c1cc(F)ccc1-2` [FLUMAZENIL], the Activity (HEK-293T [24]) was “inactive”, the Activity (HEK-293T [25]) was “inactive” and the Activity (HEK-293T [26]) was “inactive”.
